In ChEMBL document CHEMBL1137333, “Synthesis, radiosynthesis, and biological evaluation of carbon-11 labeled 2beta-carbomethoxy-3beta-(3'-((Z)-2-haloethenyl)phenyl)nortropanes: candidate radioligands for in vivo imaging of the serotonin transporter with positron emission tomography” (J Med Chem, 2006):

Columns and labels:
[1] = system: Cynomolgus monkey; assay: Uptake in anesthetized cynomolgus monkey midbrain after 105.0 mins; format: ADME, organism-based; conditions: in vivo, 1.75 h
Method in brief: (§1)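 Baseline microPET scan (P4 scanner) of anesthetized cynomolgus monkeys after injection of the carbon-11 labelled nortropane tracer. Two baseline studies were run per tracer. Radioactivity was followed over time in regional brain time-activity curves.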

[2] = system: Cynomolgus monkey; assay: Uptake in anesthetized cynomolgus monkey midbrain after 27.5 mins; format: ADME, organism-based; conditions: in vivo; method in brief: as §1
[3] = system: Cynomolgus monkey; assay: Ratio of uptake in occipital to cerebellum of anesthetized cynomolgus monkey after 65 mins; format: ADME, organism-based; conditions: in vivo
Method in brief: (§2)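 Baseline microPET (Concorde P4) in anesthetized cynomolgus monkey after injection of the [11C]-labelled tracer. Regional time-activity curves were taken, and each region's uptake was divided by cerebellum uptake (low-SERT reference) at 65, 85 and 105 min postinjection.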

[4] = system: Cynomolgus monkey; assay: Uptake in anesthetized cynomolgus monkey caudate after 0.5 mins; format: ADME, organism-based, Caudate nucleus; conditions: in vivo
Method in brief: (§3)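 Baseline microPET (Concorde P4) regional brain time-activity curves in anesthetized cynomolgus monkey following injection of the [11C]-labelled tracer, with radioactivity followed over the scan.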

[5] = system: Cynomolgus monkey; assay: Uptake in anesthetized cynomolgus monkey occipital after 12.5 mins; format: ADME, organism-based, Macaca mulatta, Occipital cortex; conditions: rhesus monkey, in vivo; method in brief: as §1
[6] = system: Cynomolgus monkey; assay: Uptake in anesthetized cynomolgus monkey putamen after 35.0 mins; format: ADME, organism-based; conditions: in vivo
Method in brief: (§4)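 Baseline microPET (Concorde P4) scan in anesthetized cynomolgus monkeys after injection of the carbon-11 labeled tracer, with no chase drug. Regional brain time-activity curves were followed over the scan. Tracer radiochemical purity and specific activity were determined by analytical HPLC at the time of injection.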

[7] = system: Cynomolgus monkey; assay: Uptake in anesthetized cynomolgus monkey occipital after 65.0 mins; format: ADME, organism-based, Macaca mulatta, Occipital cortex; conditions: rhesus monkey, in vivo; method in brief: as §1
[8] = system: Cynomolgus monkey; assay: Uptake in anesthetized cynomolgus monkey cerebellum after 45.0 mins; format: ADME, organism-based; conditions: in vivo, 0.75 h; method in brief: as §3
[9] = system: Cynomolgus monkey; assay: Ratio of uptake in caudate to cerebellum of anesthetized cynomolgus monkey after 65 mins; format: ADME, organism-based; conditions: in vivo; method in brief: as §2
[10] = system: Cynomolgus monkey; assay: Uptake in anesthetized cynomolgus monkey midbrain after 15.5 mins; format: ADME, organism-based; conditions: in vivo; method in brief: as §1
[11] = system: Cynomolgus monkey; assay: Uptake in anesthetized cynomolgus monkey frontal after 27.5 mins; format: ADME, organism-based, Frontal cortex; conditions: in vivo; method in brief: as §1
[12] = system: Cynomolgus monkey; assay: Uptake in anesthetized cynomolgus monkey occipital after 2.5 mins; format: ADME, organism-based, Macaca mulatta, Occipital cortex; conditions: rhesus monkey, in vivo; method in brief: as §1
[13] = system: Cynomolgus monkey; assay: Uptake in anesthetized cynomolgus monkey cerebellum after 35.0 mins; format: ADME, organism-based, Macaca mulatta; conditions: rhesus monkey, in vivo; method in brief: as §3
[14] = system: Cynomolgus monkey; assay: Uptake in anesthetized cynomolgus monkey putamen after 1.5 mins; format: ADME, organism-based; conditions: in vivo, 0.025 h; method in brief: as §4
[15] = system: Cynomolgus monkey; assay: Uptake in anesthetized cynomolgus monkey frontal after 4.5 mins; format: ADME, organism-based, Frontal cortex; conditions: in vivo, 0.075 h; method in brief: as §1
[16] = system: Cynomolgus monkey; assay: Uptake in anesthetized cynomolgus monkey caudate after 115.0 mins; format: ADME, organism-based, Caudate nucleus; conditions: in vivo; method in brief: as §3
[17] = system: Cynomolgus monkey; assay: Ratio of uptake in medulla to cerebellum of anesthetized cynomolgus monkey after 65 mins; format: ADME, organism-based; conditions: in vivo; method in brief: as §2
[18] = system: Cynomolgus monkey; assay: Uptake in anesthetized cynomolgus monkey pons after 18.5 mins; format: ADME, organism-based; conditions: in vivo; method in brief: as §4
[19] = system: Cynomolgus monkey; assay: Ratio of uptake in putamen to cerebellum of anesthetized cynomolgus monkey after 105 mins; format: ADME, organism-based; conditions: in vivo, 1.75 h; method in brief: as §2
[20] = system: Cynomolgus monkey; assay: Uptake in anesthetized cynomolgus monkey pons after 15.5 mins; format: ADME, organism-based; conditions: in vivo; method in brief: as §4
[21] = system: Cynomolgus monkey; assay: Uptake in anesthetized cynomolgus monkey cerebellum after 1.5 mins; format: ADME, organism-based; conditions: in vivo, 0.025 h; method in brief: as §3
[22] = system: Cynomolgus monkey; assay: Uptake in anesthetized cynomolgus monkey caudate after 9.5 mins; format: ADME, organism-based, Caudate nucleus; conditions: in vivo; method in brief: as §3
[23] = system: Cynomolgus monkey; assay: Uptake in anesthetized cynomolgus monkey cerebellum after 2.5 mins; format: ADME, organism-based, Macaca mulatta; conditions: rhesus monkey, in vivo; method in brief: as §3
[24] = system: Cynomolgus monkey; assay: Uptake in anesthetized cynomolgus monkey putamen after 75.0 mins; format: ADME, organism-based; conditions: in vivo, 1.25 h; method in brief: as §4
[25] = system: Cynomolgus monkey; assay: Uptake in anesthetized cynomolgus monkey medulla after 105.0 mins; format: ADME, organism-based, Medulla of organ; conditions: in vivo, 1.75 h; method in brief: as §1
[26] = system: Cynomolgus monkey; assay: Ratio of uptake in thalamus to cerebellum of anesthetized cynomolgus monkey after 105 mins; format: ADME, organism-based; conditions: in vivo, 1.75 h; method in brief: as §2
[27] = system: Cynomolgus monkey; assay: Uptake in anesthetized cynomolgus monkey pons after 45.0 mins; format: ADME, organism-based; conditions: in vivo, 0.75 h; method in brief: as §4
[28] = system: Cynomolgus monkey; assay: Uptake in anesthetized cynomolgus monkey pons after 55.0 mins; format: ADME, organism-based; conditions: in vivo; method in brief: as §4
[29] = system: Cynomolgus monkey; assay: Uptake in anesthetized cynomolgus monkey midbrain after 6.5 mins; format: ADME, organism-based; conditions: in vivo; method in brief: as §1
[30] = system: Cynomolgus monkey; assay: Ratio of uptake in medulla to cerebellum of anesthetized cynomolgus monkey after 85 mins; format: ADME, organism-based; conditions: in vivo; method in brief: as §2
[31] = system: Cynomolgus monkey; assay: Uptake in anesthetized cynomolgus monkey thalamus after 115.0 mins; format: ADME, organism-based; conditions: in vivo; method in brief: as §4
[32] = system: Cynomolgus monkey; assay: Ratio of uptake in occipital to cerebellum of anesthetized cynomolgus monkey after 105 mins; format: ADME, organism-based; conditions: in vivo, 1.75 h; method in brief: as §2
[33] = system: Cynomolgus monkey; assay: Ratio of uptake in frontal to cerebellum of anesthetized cynomolgus monkey after 65 mins; format: ADME, organism-based; conditions: in vivo; method in brief: as §2
[34] = system: Cynomolgus monkey; assay: Uptake in anesthetized cynomolgus monkey medulla after 4.5 mins; format: ADME, organism-based, Medulla of organ; conditions: in vivo, 0.075 h; method in brief: as §1
[35] = system: Cynomolgus monkey; assay: Uptake in anesthetized cynomolgus monkey pons after 95.0 mins; format: ADME, organism-based; conditions: in vivo; method in brief: as §4

Q: With `[11CH3]OC(=O)[C@@H]1C2CCC(C[C@@H]1c1cccc(/C=C/I)c1)N2` (stereo not given in full) as the compound, how does the Drug uptake [1] read?
A: Its Drug uptake is 7.34.

Q: And the Drug uptake [2]?
A: Its Drug uptake is 7.14.

Q: What about the Ratio [3] of the same compound?
A: The Ratio was 0.9.

Q: And the Drug uptake [4]?
A: Its Drug uptake is 0.01.

Q: And the Drug uptake [5]?
A: Its Drug uptake is 4.52.

Q: And the Drug uptake [6]?
A: The Drug uptake was 7.2.

Q: What about the Drug uptake [7] of the same compound?
A: The Drug uptake was 4.4.

Q: What about the Drug uptake [8] of the same compound?
A: Its Drug uptake is 5.11.

Q: What about the Ratio [9] of the same compound?
A: Its Ratio is 1.3.

Q: What about the Drug uptake [10] of the same compound?
A: The Drug uptake was 6.42.

Q: What about the Drug uptake [11] of the same compound?
A: Its Drug uptake is 4.09.

Q: And the Drug uptake [12]?
A: The Drug uptake was 0.85.

Q: And the Drug uptake [13]?
A: Its Drug uptake is 5.42.

Q: What about the Drug uptake [14] of the same compound?
A: The Drug uptake was 0.35.

Q: And the Drug uptake [15]?
A: The Drug uptake was 1.91.

Q: And the Drug uptake [16]?
A: Its Drug uptake is 4.84.

Q: What about the Ratio [17] of the same compound?
A: Its Ratio is 1.6.

Q: What about the Drug uptake [18] of the same compound?
A: Its Drug uptake is 5.52.

Q: What about the Ratio [19] of the same compound?
A: The Ratio was 2.1.

Q: And the Drug uptake [20]?
A: The Drug uptake was 5.23.

Q: What about the Drug uptake [21] of the same compound?
A: Its Drug uptake is 0.38.

Q: What about the Drug uptake [22] of the same compound?
A: The Drug uptake was 4.12.

Q: What about the Drug uptake [23] of the same compound?
A: Its Drug uptake is 1.2.

Q: And the Drug uptake [24]?
A: The Drug uptake was 6.92.

Q: And the Drug uptake [25]?
A: The Drug uptake was 6.25.

Q: What about the Ratio [26] of the same compound?
A: The Ratio was 2.1.

Q: And the Drug uptake [27]?
A: Its Drug uptake is 6.02.

Q: And the Drug uptake [28]?
A: The Drug uptake was 6.13.

Q: And the Drug uptake [29]?
A: The Drug uptake was 4.97.

Q: And the Ratio [30]?
A: Its Ratio is 1.8.

Q: What about the Drug uptake [31] of the same compound?
A: The Drug uptake was 6.16.

Q: What about the Ratio [32] of the same compound?
A: Its Ratio is 1.1.

Q: And the Ratio [33]?
A: The Ratio was 1.

Q: And the Drug uptake [34]?
A: The Drug uptake was 3.9.

Q: What about the Drug uptake [35] of the same compound?
A: The Drug uptake was 5.84.
